According to ChEMBL document CHEMBL1153936, “Synthesis and pharmacological evaluation of (2-oxaadamant-1-yl)amines” (Bioorg Med Chem, 2009):
Active and inactive are the calls of the source. No cut-off for these calls is given here.

Assays:
[1] = Antagonist activity against glutamate receptor in rat cerebellar granule neurons assessed as inhibition of glutamate-induced increase in intracellular calcium level by Fura-2 AM dye based fluorimetry; format: functional, cell-based
Procedure, shortened: (§1)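 Primary cerebellar granule neurons were grown on poly-L-lysine-coated glass coverslips and used after 7–14 days in vitro. Cells were loaded with 6 μM Fura-2 AM for 45 min. Fluorometry was done in Locke-Hepes buffer at 37 °C with mild agitation, recorded over 1200 s. Cells were stimulated with NMDA or glutamate at 100 μM plus 10 μM glycine. Test compound was then added at cumulative rising concentrations. IC50 came from variable-slope nonlinear regression of % inhibition. Values are means ± SEM, n ≥ 3 separate experiments on three culture batches.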

Glutamate NMDA receptor = assay: Antagonist activity against NMDA receptor in rat cerebellar granule neurons assessed as inhibition of NMDA -induced increase in intracellular calcium level by Fura-2 AM dye based fluorimetry; format: functional, cell-based; procedure, shortened: as §1
Trypanosoma brucei [2] = assay: Antitrypanosomal activity against Trypanosoma brucei 427 assessed as parasite growth inhibition up to 5 mg/mL after 48 hrs; format: functional, organism-based
Trypanosoma brucei [3] = assay: Antitrypanosomal activity against Trypanosoma brucei 427 assessed as parasite growth inhibition after 48 hrs; format: functional, organism-based; conditions: Trypanosoma brucei, 427, 48 h
Human alphaherpesvirus 1 = assay: Antiviral activity against HSV1 assessed as inhibition of viral replication; format: functional, organism-based
Procedure, shortened: (§2)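 Cell-culture virus replication assays. Inhibition of viral replication and compound cytotoxicity were scored by microscopic examination, then confirmed by a colorimetric MTS cell viability assay.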

Human alphaherpesvirus 2 = assay: Antiviral activity against HSV2 assessed as inhibition of viral replication; format: functional, organism-based; procedure, shortened: as §2
Vaccinia virus = assay: Antiviral activity against Vaccinia virus assessed as inhibition of viral replication; format: functional, organism-based; conditions: Orthopoxvirus vaccinia
Procedure, shortened: (§3)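 Cell-culture virus replication assay. Inhibition of virus-induced effects and compound cytotoxicity were scored by microscopic examination and confirmed by colorimetric MTS cell-viability readout.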

Feline coronavirus = assay: Antiviral activity against Feline coronavirus assessed as inhibition of viral replication; format: functional, organism-based; procedure, shortened: as §2
Human respirovirus 3 = assay: Antiviral activity against parainfluenza virus 3 assessed as inhibition of viral replication; format: functional, organism-based; procedure, shortened: as §2
[4] = test system: Respiratory syncytial virus; assay: Antiviral activity against Respiratory syncytial virus assessed as inhibition of viral replication; format: functional, organism-based; procedure, shortened: as §2
[5] = test system: Vesicular stomatitis virus; assay: Antiviral activity against Vesicular stomatitis virus assessed as inhibition of viral replication; format: functional, organism-based; procedure, shortened: as §3
Sindbis virus = assay: Antiviral activity against Sindbis virus assessed as inhibition of viral replication; format: functional, organism-based; procedure, shortened: as §2
Punta Toro virus = assay: Antiviral activity against Punta Toro virus assessed as inhibition of viral replication; format: functional, organism-based; procedure, shortened: as §2
Coxsackievirus B4 = assay: Antiviral activity against Coxsackievirus B4 assessed as inhibition of viral replication; format: functional, organism-based; procedure, shortened: as §2
[6] = test system: Mammalian orthoreovirus 1; assay: Antiviral activity against Reovirus 1 assessed as inhibition of viral replication; format: functional, organism-based; procedure, shortened: as §2
Influenza A virus = assay: Antiviral activity against Influenza A virus (A/Puerto Rico/8/34(H1N1)) assessed as inhibition of viral replication; format: functional, organism-based; conditions: A/Puerto Rico/8/1934(H1N1); procedure, shortened: as §3
Influenza A virus H3N2 = assay: Antiviral activity against Influenza A virus (A/Hong Kong/7/1987(H3N2)) assessed as inhibition of viral replication; format: functional, organism-based; procedure, shortened: as §3
Influenza B virus = assay: Antiviral activity against Influenza B virus (B/Hong Kong/05/1972) assessed as inhibition of viral replication; format: functional, organism-based; procedure, shortened: as §3

With `CN(CCc1ccccc1)C12CC3CC(CC(C3)O1)C2` the IC50 [1] was greater than 500 µM, the IC50 (Glutamate NMDA receptor) was greater than 200 µM and the Activity (Trypanosoma brucei [2]) was “inactive”.
For `CN(C)C12CC3CC(CC(C)(C3)O1)C2`, the IC50 [1] was greater than 500 µM, the IC50 (Glutamate NMDA receptor) was greater than 200 µM and the IC50 (Trypanosoma brucei [3]) was 3.97 µM. For the same molecule, the IC90 (Trypanosoma brucei [3]) was 6.82 µM.
For `CCC12CC3CC(C1)CC(N(C)C)(C3)O2`, the IC50 [1] was 106 µM, the IC50 (Glutamate NMDA receptor) was 55 µM and the IC50 (Trypanosoma brucei [3]) was 10.9 µM. It also gave an IC90 (Trypanosoma brucei [3]) of 15.5 µM.
With `NC12CC3CC(C1)CC(c1ccccc1)(C3)O2` the IC50 [1] was 350 µM, the IC50 (Glutamate NMDA receptor) was 226 µM and the Activity (Human alphaherpesvirus 1) was “inactive”. The Activity (Human alphaherpesvirus 2) was “inactive”, the Activity (Vaccinia virus) was “inactive” and the Activity (Feline coronavirus) was “inactive”. The Activity (Human respirovirus 3) was “inactive”, the Activity [4] was “inactive” and the Activity [5] was “inactive”. For the same molecule, the Activity (Sindbis virus) was “inactive”, the Activity (Punta Toro virus) was “inactive” and the Activity (Coxsackievirus B4) was “inactive”. For the same molecule, the Activity [6] was “inactive”, the Activity (Influenza A virus) was “inactive” and the Activity (Influenza A virus H3N2) was “inactive”. The Activity (Influenza B virus) was “inactive”.
Molecule `CCC12CC3CC(C1)CC(N(C)Cc1ccccc1)(C3)O2` has an IC50 [1] greater than 500 µM and an IC50 (Glutamate NMDA receptor) greater than 200 µM.
`CC12CC3CC(C1)CC(NN)(C3)O2` gave an IC50 [1] greater than 500 µM and an IC50 (Glutamate NMDA receptor) greater than 200 µM.
In the case of `CCC12CC3CC(C1)CC(NC)(C3)O2`, the IC50 [1] is reported as 108 µM, the IC50 (Glutamate NMDA receptor) is reported as 32 µM and the Activity (Human alphaherpesvirus 1) is reported as “inactive”. The Activity (Human alphaherpesvirus 2) was “inactive”, the Activity (Vaccinia virus) was “inactive” and the Activity (Feline coronavirus) was “inactive”. For the same molecule, the Activity (Human respirovirus 3) was “inactive”, the Activity [4] was “inactive” and the Activity [5] was “inactive”. For the same molecule, the Activity (Sindbis virus) was “inactive”, the Activity (Punta Toro virus) was “inactive” and the Activity (Coxsackievirus B4) was “inactive”. The Activity [6] was “inactive”, the Activity (Influenza A virus) was “inactive” and the Activity (Influenza A virus H3N2) was “inactive”. The Activity (Influenza B virus) was “inactive”.
For `CNC12CC3CC(CC(C3)O1)C2`, the IC50 [1] was greater than 500 µM, the IC50 (Glutamate NMDA receptor) was greater than 200 µM and the Activity (Human alphaherpesvirus 1) was “inactive”. The Activity (Human alphaherpesvirus 2) was “inactive”, the Activity (Vaccinia virus) was “inactive” and the Activity (Feline coronavirus) was “inactive”. The Activity (Human respirovirus 3) was “inactive”, the Activity [4] was “inactive” and the Activity [5] was “inactive”. For the same molecule, the Activity (Sindbis virus) was “inactive”, the Activity (Punta Toro virus) was “inactive” and the Activity (Coxsackievirus B4) was “inactive”. For the same molecule, the Activity [6] was “inactive”, the Activity (Influenza A virus) was “inactive” and the Activity (Influenza A virus H3N2) was “inactive”. The Activity (Influenza B virus) was “inactive” and the Activity (Trypanosoma brucei [2]) was “inactive”.
In the case of `CCC12CC3CC(C1)CC(NCc1ccccc1)(C3)O2`, the IC50 [1] is reported as greater than 500 µM and the IC50 (Glutamate NMDA receptor) is reported as greater than 200 µM.
In the case of `c1ccc(CN(Cc2ccccc2)C23CC4CC(CC(C4)O2)C3)cc1`, the IC50 [1] is reported as greater than 500 µM, the IC50 (Glutamate NMDA receptor) is reported as greater than 200 µM and the Activity (Trypanosoma brucei [2]) is reported as “inactive”.
In the case of `CN(Cc1ccccc1)C12CC3CC(CC(C3)O1)C2`, the IC50 [1] is reported as greater than 500 µM, the IC50 (Glutamate NMDA receptor) is reported as greater than 200 µM and the Activity (Trypanosoma brucei [2]) is reported as “inactive”.
In the case of `NC12CC3CC(CC(C3)O1)C2`, the IC50 [1] is reported as greater than 500 µM, the IC50 (Glutamate NMDA receptor) is reported as greater than 200 µM and the Activity (Human alphaherpesvirus 1) is reported as “inactive”. For the same molecule, the Activity (Human alphaherpesvirus 2) was “inactive”, the Activity (Vaccinia virus) was “inactive” and the Activity (Feline coronavirus) was “inactive”. For the same molecule, the Activity (Human respirovirus 3) was “inactive”, the Activity [4] was “inactive” and the Activity [5] was “inactive”. The Activity (Sindbis virus) was “inactive”, the Activity (Punta Toro virus) was “inactive” and the Activity (Coxsackievirus B4) was “inactive”. For the same molecule, the Activity [6] was “inactive”, the Activity (Influenza A virus) was “inactive” and the Activity (Influenza A virus H3N2) was “inactive”. The Activity (Influenza B virus) was “inactive” and the Activity (Trypanosoma brucei [2]) was “inactive”.
For `c1ccc(CNC23CC4CC(CC(C4)O2)C3)cc1`, the IC50 [1] was greater than 500 µM, the IC50 (Glutamate NMDA receptor) was greater than 200 µM and the Activity (Human alphaherpesvirus 1) was “inactive”. For the same molecule, the Activity (Human alphaherpesvirus 2) was “inactive”, the Activity (Vaccinia virus) was “inactive” and the Activity (Feline coronavirus) was “inactive”. The Activity (Human respirovirus 3) was “inactive”, the Activity [4] was “inactive” and the Activity [5] was “inactive”. For the same molecule, the Activity (Sindbis virus) was “inactive”, the Activity (Punta Toro virus) was “inactive” and the Activity (Coxsackievirus B4) was “inactive”. The Activity [6] was “inactive”, the Activity (Influenza A virus) was “inactive” and the Activity (Influenza A virus H3N2) was “inactive”. For the same molecule, the Activity (Influenza B virus) was “inactive” and the Activity (Trypanosoma brucei [2]) was “inactive”.
In the case of `CCC12CC3CC(CC(N)(C3)O1)C2`, the IC50 [1] is reported as 223 µM and the IC50 (Glutamate NMDA receptor) is reported as 83 µM.
`NNC12CC3CC(C1)CC(c1ccccc1)(C3)O2` showed an IC50 [1] greater than 500 µM.
Molecule `NC12CC3CC(CC(C3)C1)C2` [AMANTADINE] has an IC50 (Trypanosoma brucei [3]) greater than 130 µM.
In the case of `c1ccc(CCNC23CC4CC(CC(C4)O2)C3)cc1`, the IC50 [1] is reported as greater than 500 µM, the IC50 (Glutamate NMDA receptor) is reported as greater than 200 µM and the Activity (Trypanosoma brucei [2]) is reported as “inactive”.
In the case of `CCC12CC3CC(C1)CC(NN)(C3)O2`, the IC50 [1] is reported as greater than 500 µM.
`CCN(CC)C12CC3CC(CC(CC)(C3)O1)C2` showed an IC50 [1] of 22 µM and an IC50 (Glutamate NMDA receptor) of 14 µM.
Work on `CC12CC3CC(C1)CC(N)(C3)O2` yielded an IC50 [1] greater than 500 µM and an IC50 (Glutamate NMDA receptor) greater than 200 µM.
In the case of `NC12CC3CC(C1)CC(C1CCCCC1)(C3)O2`, the IC50 [1] is reported as greater than 500 µM, the IC50 (Glutamate NMDA receptor) is reported as 94 µM and the Activity (Human alphaherpesvirus 1) is reported as “inactive”. For the same molecule, the Activity (Human alphaherpesvirus 2) was “inactive”, the Activity (Vaccinia virus) was “inactive” and the Activity (Feline coronavirus) was “inactive”. For the same molecule, the Activity (Human respirovirus 3) was “inactive”, the Activity [4] was “inactive” and the Activity [5] was “inactive”. The Activity (Sindbis virus) was “inactive”, the Activity (Punta Toro virus) was “inactive” and the Activity (Coxsackievirus B4) was “inactive”. For the same molecule, the Activity [6] was “inactive”, the Activity (Influenza A virus) was “inactive” and the Activity (Influenza A virus H3N2) was “inactive”. For the same molecule, the Activity (Influenza B virus) was “inactive”.
`CC(N)C12CC3CC(CC(C3)C1)C2` (stereo not given) [RIMANTADINE] gave an IC90 (Trypanosoma brucei [3]) of 14 µM.
